The source made the active and inactive calls. No cut-off for these calls is given here. Peptide text beside a SMILES is read from it.
Assays:
Erythrocyte = test: Inhibition of CD2-CD58 interaction assessed as inhibition of E-rosette formation between Jurkat cells and sheep RBCs at 200 uM; type: cell-based; set-up: Activity: scale not given: the % may be the effect or the level left
Method in brief: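 E-rosetting: test peptide added first to AET-treated sheep red blood cells (CD58-expressing), then an equal amount of Jurkat T cells (CD2-expressing). Cells with five or more bound SRBCs scored as rosettes. Read-out is % inhibition of rosette formation versus untreated cells, mean of three independent experiments; anti-CD58 antibody as positive control.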

Jurkat [1] = test: Inhibition of CD2-CD58 interaction assessed as inhibition of adhesion between Jurkat cells and Caco-2 cells at 90 uM; type: cell-based; settings: Homo sapiens
Method in brief: (§1)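 Lymphocyte–epithelial adhesion: peptide added to confluent Caco-2 monolayer (hCD58), then BCECF-labelled Jurkat cells (hCD2). 45 min at 37 °C, nonadherent cells washed off with PBS, bound Jurkat cells lysed with Triton X-100, lysate fluorescence read. Result expressed as % inhibition versus untreated, mean of three independent experiments.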

Jurkat (Homo sapiens) = test: Inhibition of ICAM1-LFA1 mediated adhesion in Jurkat cells
Jurkat [2] = test: Inhibition of CD2-CD58 interaction assessed as inhibition of adhesion between Jurkat cells and Caco-2 cells; type: cell-based; settings: Homo sapiens, dose or concentration not given here; method in brief: as §1

## CC[C@H](C)[C@@H]1NC(=O)[C@H](CC(=O)O)NC(=O)[C@H](CC(=O)O)NC(=O)[C@H](N)C(C)(C)SSC[C@H](C(=O)O)NC(=O)[C@H](CC(=O)O)NC(=O)[C@H](Cc2ccc(O)cc2)NC(=O)[C@H]([C@@H](C)CC)NC(=O)[C@H](CO)NC(=O)[C@H](C(C)C)NC(=O)[C@H](CCCCN)NC(=O)[C@H](CCC(=O)O)NC(=O)[C@H](Cc2c[nH]c3ccccc23)NC(=O)[C@H](CCCCN)NC1=O
Erythrocyte
  inhibition: 40%
Jurkat [1]
  inhibition: 50%
Jurkat (Homo sapiens)
  Activity: inactive

## CC[C@H](C)[C@@H]1NC(=O)[C@H](CCCCN)NC(=O)[C@H](N)C(C)(C)SSC[C@H](C(=O)O)NC(=O)[C@H](CO)NC(=O)[C@H]([C@@H](C)CC)NC(=O)[C@H](Cc2ccc(O)cc2)NC(=O)[C@H](CC(=O)O)NC(=O)[C@H]([C@@H](C)O)NC(=O)[C@H]([C@@H](C)CC)NC(=O)[C@H](CC(=O)O)NC(=O)[C@H](CC(=O)O)NC1=O
Erythrocyte
  Activity: 45%
Jurkat [1]
  inhibition: 60%
Jurkat (Homo sapiens)
  Activity: inactive

## CC[C@H](C)[C@@H]1NC(=O)[C@H](CC(=O)O)NC(=O)[C@H](CC(=O)O)NC(=O)[C@H](N)C(C)(C)SSC[C@@H](C(=O)O)NC(=O)[C@H](CC(=O)O)NC(=O)[C@H](Cc2ccc(O)cc2)NC(=O)[C@H]([C@@H](C)CC)NC(=O)[C@H](CO)NC(=O)[C@H](C(C)C)NC(=O)[C@H](Cc2c[nH]c3ccccc23)NC(=O)[C@H](CCCCN)NC1=O
Erythrocyte
  inhibition: 30%

## CC[C@H](C)[C@H](N)C(=O)N[C@@H](CC(=O)O)C(=O)N[C@@H](CC(=O)O)C(=O)N[C@H](C(=O)N[C@@H](CCCCN)C(=O)N[C@@H](Cc1c[nH]c2ccccc12)C(=O)N[C@@H](CCC(=O)O)C(=O)N[C@@H](CCCCN)C(=O)N[C@H](C(=O)N[C@@H](CO)C(=O)N[C@H](C(=O)N[C@@H](Cc1ccc(O)cc1)C(=O)N[C@@H](CC(=O)O)C(=O)N[C@H](C(=O)O)[C@@H](C)O)[C@@H](C)CC)C(C)C)[C@@H](C)CC (H-IDDIKWEKVSIYDT-OH)
Jurkat [2]
  inhibition: 30%

## CC[C@H](C)[C@H](NC(=O)[C@H](CC(=O)O)NC(=O)[C@H](CC(=O)O)NC(=O)[C@@H](NC(=O)[C@H](CCCCN)NC(=O)[C@@H](N)Cc1c[nH]c2ccccc12)[C@@H](C)CC)C(=O)N[C@@H](CC(=O)O)C(=O)N[C@@H](CCCCN)C(=O)N[C@H](C(=O)N[C@@H](CC(=O)O)C(=O)N[C@@H](Cc1ccc(O)cc1)C(=O)N[C@H](C(=O)N[C@@H](CO)C(=O)N[C@H](C(=O)O)C(C)C)[C@@H](C)CC)[C@@H](C)O (H-WKIDDIDKTDYISV-OH)
Erythrocyte
  inhibition: 15%

## CC[C@H](C)[C@@H]1NC(=O)[C@H](CC(=O)O)NC(=O)[C@H](CC(=O)O)NC(=O)[C@H]([C@@H](C)CC)NC(=O)[C@H](CCCCN)NC(=O)[C@H](N)C(C)(C)SSC[C@H](C(=O)O)NC(=O)[C@H](CO)NC(=O)[C@H]([C@@H](C)CC)NC(=O)[C@H](Cc2ccc(O)cc2)NC(=O)[C@H](CC(=O)O)NC(=O)[C@H]([C@@H](C)O)NC(=O)[C@H](CCCCN)NC(=O)[C@H](CC(=O)O)NC1=O
Erythrocyte
  inhibition: 25%

## CC[C@H](C)[C@H](NC(=O)[C@H](CCCCN)NC(=O)[C@@H](N)Cc1c[nH]c2ccccc12)C(=O)N[C@@H](CC(=O)O)C(=O)N[C@@H](CC(=O)O)C(=O)N[C@H](C(=O)N[C@H](C(=O)N[C@@H](CC(=O)O)C(=O)N[C@@H](Cc1ccc(O)cc1)C(=O)N[C@H](C(=O)N[C@@H](CO)C(=O)N[C@H](C(=O)O)C(C)C)[C@@H](C)CC)[C@@H](C)O)[C@@H](C)CC (H-WKIDDITDYISV-OH)
Erythrocyte
  inhibition: 35%

— ChEMBL document CHEMBL1148723, “Structure-based rational design of beta-hairpin peptides from discontinuous epitopes of cluster of differentiation 2 (CD2) protein to modulate cell adhesion interaction” (J Med Chem, 2007)
